Assay results: ChEMBL document CHEMBL1932938, “From COX-2 inhibitor nimesulide to potent anti-cancer agent: synthesis, in vitro, in vivo and pharmacokinetic evaluation” (Eur J Med Chem, 2012)

Columns and labels:
SK-BR-3 [1] = test: Cell cycle arrest in human SK-BR-3 cells assessed as accumulation at Sub-G1 phase at 0.25 uM after 3 hrs using propidium iodide staining by FACS analysis; format: functional
SK-BR-3 [2] = test: Cell cycle arrest in human SK-BR-3 cells assessed as accumulation at Sub-G1 phase at 0.10 uM after 6 hrs using propidium iodide staining by FACS analysis; format: functional
SK-BR-3 [3] = test: Cell cycle arrest in human SK-BR-3 cells assessed as accumulation at G2/M phase at 0.10 uM after 6 hrs using propidium iodide staining by FACS analysis; format: functional
Outline: (§1)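 SKBR-3 cells in RPMI1640 with 10% heat-inactivated FBS at 37 °C and 5% CO₂ were treated for the stated times. Cells were fixed overnight in 70% EtOH at −20 °C, then stained with propidium iodide buffer (38 mM sodium citrate pH 7.5, 69 µM PI, 120 µg/mL RNase A) for 15 min at room temperature in the dark. Up to 1×10⁴ gated cells were analyzed by flow cytometry, giving percent distribution per phase.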

SK-BR-3 [4] = test: Cell cycle arrest in human SK-BR-3 cells assessed as accumulation at G2/M phase at 0.10 uM after 12 hrs using propidium iodide staining by FACS analysis; format: functional; outline: as §1
SK-BR-3 [5] = test: Cell cycle arrest in human SK-BR-3 cells assessed as accumulation at Sub-G1 phase at 0.25 uM after 12 hrs using propidium iodide staining by FACS analysis; format: functional
SK-BR-3 [6] = test: Cell cycle arrest in human SK-BR-3 cells assessed as accumulation at G1 phase at 0.50 uM after 12 hrs using propidium iodide staining by FACS analysis; format: functional; outline: as §1
SK-BR-3 [7] = test: Cell cycle arrest in human SK-BR-3 cells assessed as accumulation at G2/M phase at 0.50 uM after 12 hrs using propidium iodide staining by FACS analysis; format: functional; outline: as §1
SK-BR-3 [8] = test: Cell cycle arrest in human SK-BR-3 cells assessed as accumulation at Sub-G1 phase at 0.25 uM after 18 hrs using propidium iodide staining by FACS analysis; format: functional
SK-BR-3 [9] = test: Cell cycle arrest in human SK-BR-3 cells assessed as accumulation at G2/M phase at 0.25 uM after 18 hrs using propidium iodide staining by FACS analysis; format: functional; outline: as §1
SK-BR-3 [10] = test: Cell cycle arrest in human SK-BR-3 cells assessed as accumulation at Sub-G1 phase at 0.50 uM after 18 hrs using propidium iodide staining by FACS analysis; format: functional
SK-BR-3 [11] = test: Cell cycle arrest in human SK-BR-3 cells assessed as accumulation at Sub-G1 phase at 5 uM after 18 hrs using propidium iodide staining by FACS analysis; format: functional
SK-BR-3 [12] = test: Cell cycle arrest in human SK-BR-3 cells assessed as accumulation at S phase at 5 uM after 18 hrs using propidium iodide staining by FACS analysis; format: functional
SK-BR-3 [13] = test: Cell cycle arrest in human SK-BR-3 cells assessed as accumulation at Sub-G1 phase at 0.25 uM after 24 hrs using propidium iodide staining by FACS analysis; format: functional
SK-BR-3 [14] = test: Cell cycle arrest in human SK-BR-3 cells assessed as accumulation at S phase at 0.25 uM after 24 hrs using propidium iodide staining by FACS analysis; format: functional
SK-BR-3 [15] = test: Cell cycle arrest in human SK-BR-3 cells assessed as accumulation at Sub-G1 phase at 0.50 uM after 24 hrs using propidium iodide staining by FACS analysis; format: functional
SK-BR-3 [16] = test: Cell cycle arrest in human SK-BR-3 cells assessed as accumulation at S phase at 5 uM after 24 hrs using propidium iodide staining by FACS analysis; format: functional
SK-BR-3 [17] = test: Cell cycle arrest in human SK-BR-3 cells assessed as accumulation at G2/M phase at 5 uM after 24 hrs using propidium iodide staining by FACS analysis; format: functional; outline: as §1
RPMI-8226 = test: Growth inhibition of human RPMI8226 cells after 48 hrs by SRB assay; format: functional
NCI-H226 = test: Growth inhibition of human NCI-H226 cells after 48 hrs by SRB assay; format: functional
NCI-H460 = test: Growth inhibition of human NCI-H460 cells after 48 hrs by SRB assay; format: functional
HCT-116 = test: Growth inhibition of human HCT116 cells after 48 hrs by SRB assay; format: functional
HCT-15 = test: Growth inhibition of human HCT15 cells after 48 hrs by SRB assay; format: functional
HT-29 = test: Growth inhibition of human HT-29 cells after 48 hrs by SRB assay; format: functional
SF-268 = test: Growth inhibition of human SF268 cells after 48 hrs by SRB assay; format: functional
SK-MEL-2 = test: Growth inhibition of human SK-MEL-2 cells after 48 hrs by SRB assay; format: functional
PC-3 = test: Growth inhibition of human PC3 cells after 48 hrs by SRB assay; format: functional
MCF7 = test: Growth inhibition of human MCF7 cells after 48 hrs by SRB assay; format: functional
[18] = Mean residence time (0 to t) in Sprague-Dawley rat at 20 mg/kg, ip; format: ADME, organism-based; set-up: dose 20 mg/kg, route intraperitoneal; details: in vivo
Outline: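 Male Sprague–Dawley rats (300–350 g, n=3), fasted overnight with water allowed. Single 20 mg/kg i.p. dose in PBS with 0.1% Tween80 and 20% DMSO. Blood taken from saphenous and femoral veins into heparinized tubes at 0, 0.25, 0.5, 1, 2, 4, 8 and 24 h. Plasma quantified by LC-MS/MS (MRM, 483.3→404.3) after tert-butyl methyl ether/hexane extraction. Parameters derived non-compartmentally.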

SK-BR-3 [19] = test: Cell cycle arrest in human SK-BR-3 cells assessed as accumulation at Sub-G1 phase at 5 uM after 3 hrs using propidium iodide staining by FACS analysis; format: functional
SK-BR-3 [20] = test: Cell cycle arrest in human SK-BR-3 cells assessed as accumulation at S phase at 0.50 uM after 6 hrs using propidium iodide staining by FACS analysis; format: functional
SK-BR-3 [21] = test: Cell cycle arrest in human SK-BR-3 cells assessed as accumulation at G2/M phase at 0.50 uM after 6 hrs using propidium iodide staining by FACS analysis; format: functional; outline: as §1
SK-BR-3 [22] = test: Cell cycle arrest in human SK-BR-3 cells assessed as accumulation at G1 phase at 5 uM after 6 hrs using propidium iodide staining by FACS analysis; format: functional; outline: as §1

`Cc1ccc(C)c(COc2cc(NC(=O)c3ccc4c(c3)OCO4)ccc2N(C)S(C)(=O)=O)c1` showed an Activity (SK-BR-3 [1]) of 3.23%, an Activity (SK-BR-3 [2]) of 3.6% and an Activity (SK-BR-3 [3]) of 9.07%. The Activity (SK-BR-3 [4]) was 12.05%, the Activity (SK-BR-3 [5]) was 6.85% and the Activity (SK-BR-3 [6]) was 63.15%. For the same molecule, the Activity (SK-BR-3 [7]) was 24.26%, the Activity (SK-BR-3 [8]) was 8.89% and the Activity (SK-BR-3 [9]) was 10.57%. The Activity (SK-BR-3 [10]) was 8.47%, the Activity (SK-BR-3 [11]) was 8.31% and the Activity (SK-BR-3 [12]) was 6.73%. For the same molecule, the Activity (SK-BR-3 [13]) was 24.95%, the Activity (SK-BR-3 [14]) was 10.87% and the Activity (SK-BR-3 [15]) was 27.94%. The Activity (SK-BR-3 [16]) was 11.53%, the Activity (SK-BR-3 [17]) was 28.29% and the “growth inhibition (GI)” value (RPMI-8226) was “Dose-dependent effect”. For the same molecule, the GI50 (RPMI-8226; RPMI-8226, 48 h) was 0.29 µM, the CC50 (RPMI-8226; RPMI-8226, 48 h, read-out: LC50 (the source's name)) was > 100 µM and the “growth inhibition (GI)” value (NCI-H226) was “Dose-dependent effect”. The GI50 (NCI-H226; NCI-H226, 48 h) was 0.686 µM, the TGI (NCI-H226; NCI-H226, 48 h) was > 100 µM and the CC50 (NCI-H226; NCI-H226, 48 h, read-out: LC50 (the source's name)) was > 100 µM. For the same molecule, the “growth inhibition (GI)” value (NCI-H460) was “Dose-dependent effect”, the GI50 (NCI-H460; NCI-H460, 48 h) was 0.184 µM and the TGI (NCI-H460; NCI-H460, 48 h) was 0.744 µM. The CC50 (NCI-H460; NCI-H460, 48 h, read-out: LC50 (the source's name)) was > 100 µM, the “growth inhibition (GI)” value (HCT-116) was “Dose-dependent effect” and the TGI (HCT-116; HCT-116, 48 h) was 1.02 µM. The CC50 (HCT-116; HCT-116, 48 h, read-out: LC50 (the source's name)) was > 100 µM, the “growth inhibition (GI)” value (HCT-15) was “Dose-dependent effect” and the GI50 (HCT-15; HCT-15, 48 h) was 0.289 µM. For the same molecule, the TGI (HCT-15; HCT-15, 48 h) was > 100 µM, the CC50 (HCT-15; HCT-15, 48 h, read-out: LC50 (the source's name)) was > 100 µM and the “growth inhibition (GI)” value (HT-29) was “Dose-dependent effect”. The GI50 (HT-29; HT-29, 48 h) was 0.0772 µM, the TGI (HT-29; HT-29, 48 h) was 0.419 µM and the CC50 (HT-29; HT-29, 48 h, read-out: LC50 (the source's name)) was > 100 µM. For the same molecule, the “growth inhibition (GI)” value (SF-268) was “Dose-dependent effect”, the GI50 (SF-268; SF-268, 48 h) was 0.288 µM and the TGI (SF-268; SF-268, 48 h) was > 100 µM. For the same molecule, the CC50 (SF-268; SF-268, 48 h, read-out: LC50 (the source's name)) was > 100 µM, the “growth inhibition (GI)” value (SK-MEL-2) was “Dose-dependent effect” and the GI50 (SK-MEL-2; SK-MEL-2, 48 h) was 0.0897 µM. The TGI (SK-MEL-2; SK-MEL-2, 48 h) was 0.616 µM, the CC50 (SK-MEL-2; SK-MEL-2, 48 h, read-out: LC50 (the source's name)) was > 100 µM and the “growth inhibition (GI)” value (PC-3) was “Dose-dependent effect”. The GI50 (PC-3; PC-3, 48 h) was 0.0677 µM, the TGI (PC-3; PC-3, 48 h) was > 100 µM and the “growth inhibition (GI)” value (MCF7) was “Dose-dependent effect”. The TGI (MCF7; MCF7, 48 h) was > 100 µM, the CC50 (MCF7; MCF7, 48 h, read-out: LC50 (the source's name)) was > 100 µM and the MRT last [18] was 6 h. For the same molecule, the Activity (SK-BR-3 [19]) was 2.81%, the Activity (SK-BR-3 [20]) was 14.73% and the Activity (SK-BR-3 [21]) was 13.9%. The Activity (SK-BR-3 [22]) was 64.76%.
